Laboratory results as given in ChEMBL document CHEMBL5120825, “The azulene scaffold from a medicinal chemist's perspective: Physicochemical and in vitro parameters relevant for drug discovery” (Eur J Med Chem, 2022).
Values after ≈ are worked out from the molar mass of the structure shown.

Columns and labels:
[1] = Dissociation constant, pKa of the compound by dip probe absorption spectroscopy; assay type: physicochemical
Cytochrome P450 2D6 = Cytochrome P450 2D6 (Homo sapiens, UniProt P10635); assay: Inhibition of CYP2D6 in human liver microsomes using dextromethorphan as substrate preincubated with compound followed by NADPH addition by LC-MS/MS analysis; assay type: ADME, Microsome
Sequence of Cytochrome P450 2D6 (P10635 whole entry): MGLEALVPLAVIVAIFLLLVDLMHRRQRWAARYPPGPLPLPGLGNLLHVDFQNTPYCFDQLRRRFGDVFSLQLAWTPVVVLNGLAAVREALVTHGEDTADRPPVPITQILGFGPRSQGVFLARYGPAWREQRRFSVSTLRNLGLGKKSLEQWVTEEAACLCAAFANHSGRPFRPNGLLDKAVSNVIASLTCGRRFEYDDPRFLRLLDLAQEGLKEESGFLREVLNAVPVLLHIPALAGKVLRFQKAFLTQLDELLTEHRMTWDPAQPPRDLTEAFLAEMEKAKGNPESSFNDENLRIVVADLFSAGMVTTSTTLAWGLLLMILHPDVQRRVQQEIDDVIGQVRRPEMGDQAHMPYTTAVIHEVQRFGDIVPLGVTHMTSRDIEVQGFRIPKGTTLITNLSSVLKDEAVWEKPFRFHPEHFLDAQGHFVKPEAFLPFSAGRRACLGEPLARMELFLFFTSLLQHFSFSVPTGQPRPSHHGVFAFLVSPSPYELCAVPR

Cytochrome P450 3A4 = Cytochrome P450 3A4 (Homo sapiens, UniProt P08684); assay: Inhibition of CYP3A4 in human liver microsomes using midazolam as substrate preincubated with compound followed by NADPH addition by LC-MS/MS analysis; assay type: ADME, Microsome
Sequence of Cytochrome P450 3A4 (P08684 whole entry): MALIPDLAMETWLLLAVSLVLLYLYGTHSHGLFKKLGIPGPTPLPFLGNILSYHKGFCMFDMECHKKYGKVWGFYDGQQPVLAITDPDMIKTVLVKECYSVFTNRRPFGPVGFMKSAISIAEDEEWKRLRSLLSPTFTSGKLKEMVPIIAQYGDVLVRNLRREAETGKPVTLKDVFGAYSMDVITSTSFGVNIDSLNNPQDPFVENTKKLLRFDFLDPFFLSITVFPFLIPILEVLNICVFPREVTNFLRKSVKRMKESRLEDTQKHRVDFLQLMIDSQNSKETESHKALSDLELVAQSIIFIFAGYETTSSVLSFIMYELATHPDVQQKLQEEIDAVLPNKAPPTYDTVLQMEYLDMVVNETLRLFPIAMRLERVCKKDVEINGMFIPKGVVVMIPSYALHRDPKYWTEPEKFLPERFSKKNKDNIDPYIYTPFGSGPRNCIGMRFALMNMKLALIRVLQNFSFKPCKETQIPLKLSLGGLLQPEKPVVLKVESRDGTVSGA

Cytochrome P450 2C19 = Cytochrome P450 2C19 (Homo sapiens, UniProt P33261); assay: Inhibition of CYP2C19 in human liver microsomes using mephenytoin as substrate preincubated with compound followed by NADPH addition by LC-MS/MS analysis; assay type: ADME, Microsome
Sequence of Cytochrome P450 2C19 (P33261 whole entry): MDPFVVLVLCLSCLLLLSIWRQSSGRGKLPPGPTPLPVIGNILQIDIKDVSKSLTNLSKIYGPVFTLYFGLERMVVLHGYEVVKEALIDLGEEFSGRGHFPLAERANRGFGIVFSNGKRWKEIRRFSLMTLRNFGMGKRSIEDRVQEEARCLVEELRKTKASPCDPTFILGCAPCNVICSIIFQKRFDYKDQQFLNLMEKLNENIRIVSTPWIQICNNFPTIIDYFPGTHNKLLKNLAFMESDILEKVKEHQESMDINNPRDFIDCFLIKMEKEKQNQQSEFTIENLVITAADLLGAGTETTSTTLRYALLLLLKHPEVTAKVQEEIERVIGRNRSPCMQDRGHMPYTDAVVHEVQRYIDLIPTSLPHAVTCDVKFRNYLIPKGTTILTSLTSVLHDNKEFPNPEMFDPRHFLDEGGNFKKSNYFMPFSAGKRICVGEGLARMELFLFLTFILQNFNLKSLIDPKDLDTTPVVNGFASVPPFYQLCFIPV

Cytochrome P450 2C8 = molecular target: T1, Cytochrome P450 2C8 (Homo sapiens, UniProt P10632); assay: Inhibition of CYP2C8 in human liver microsomes using amodiaquine as substrate preincubated with compound followed by NADPH addition by LC-MS/MS analysis; assay type: ADME, Microsome
T1 sequence (P10632 whole entry): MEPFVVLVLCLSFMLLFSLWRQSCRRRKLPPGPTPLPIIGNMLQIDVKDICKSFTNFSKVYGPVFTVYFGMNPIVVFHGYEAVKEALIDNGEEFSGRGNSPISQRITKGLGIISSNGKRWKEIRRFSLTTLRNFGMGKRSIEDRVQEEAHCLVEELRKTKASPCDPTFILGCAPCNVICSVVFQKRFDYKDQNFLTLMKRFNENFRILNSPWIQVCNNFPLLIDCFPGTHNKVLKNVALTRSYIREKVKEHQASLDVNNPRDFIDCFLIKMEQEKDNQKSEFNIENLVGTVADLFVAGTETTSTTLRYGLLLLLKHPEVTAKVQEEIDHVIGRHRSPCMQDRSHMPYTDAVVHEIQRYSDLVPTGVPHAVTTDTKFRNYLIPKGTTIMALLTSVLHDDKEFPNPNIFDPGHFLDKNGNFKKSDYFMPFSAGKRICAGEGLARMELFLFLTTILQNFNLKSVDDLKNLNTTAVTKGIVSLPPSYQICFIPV

Cytochrome P450 2C9 = Cytochrome P450 2C9 (Homo sapiens, UniProt P11712); assay: Inhibition of CYP2C9 in human liver microsomes using diclofenac as substrate preincubated with compound followed by NADPH addition by LC-MS/MS analysis; assay type: ADME, Microsome
Sequence of Cytochrome P450 2C9 (P11712 whole entry): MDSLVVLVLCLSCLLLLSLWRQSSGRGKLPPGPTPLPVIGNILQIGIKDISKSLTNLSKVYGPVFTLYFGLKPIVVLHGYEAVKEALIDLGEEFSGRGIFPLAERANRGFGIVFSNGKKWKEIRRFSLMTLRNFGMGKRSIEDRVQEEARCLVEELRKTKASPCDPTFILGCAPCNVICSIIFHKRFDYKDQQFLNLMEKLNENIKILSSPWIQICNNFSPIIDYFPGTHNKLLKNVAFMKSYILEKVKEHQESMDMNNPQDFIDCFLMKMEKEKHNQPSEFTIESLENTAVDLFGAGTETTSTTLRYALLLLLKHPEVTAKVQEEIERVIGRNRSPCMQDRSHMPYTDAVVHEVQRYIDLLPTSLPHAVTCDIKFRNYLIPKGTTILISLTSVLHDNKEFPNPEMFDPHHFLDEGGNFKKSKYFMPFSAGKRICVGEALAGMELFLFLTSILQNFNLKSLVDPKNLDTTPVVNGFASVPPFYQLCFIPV

[2] = Photostability of the compound at pH 4.1 assessed as compound degradation administered as solution irradiated with sun light and measured after 7 days by HPLC analysis; assay type: physicochemical; settings: time 7 day, read-out: Drug degradation
Procedure, shortened: (§1)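 Compound in solution was kept for 7 days under "mild" light-stress conditions, with no pH adjustment. The pH listed for each compound is the solution's own intrinsic pH. Result is % degradation of parent.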

[3] = Stability of the compound at pH 7.4 assessed as half life measured after 24 hrs in presence of GSH by HPLC analysis; assay type: physicochemical; settings: solution with GSH
[4] = Photostability of the compound assessed as compound degradation administered as solid irradiated with sun light and measured after 7 days by HPLC analysis
[5] = Cytotoxicity against human HepG2 cells assessed as cell growth inhibition incubated for 24 hrs by MTT assay; assay type: toxicity, cell-based
Procedure, shortened: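 HepG2 human hepatoma cells were exposed to compound at concentrations up to 400 µM and viability was read by MTT. The result is given in µM.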

[6] = Photostability of the compound at pH 8.6 assessed as compound degradation administered as solution irradiated with sun light and measured after 7 days by HPLC analysis; assay type: physicochemical; settings: time 7 day, read-out: Drug degradation; procedure, shortened: as §1
[7] = Permeability of the compound at pH 7.4 by PAMPA assay; assay type: ADME; settings: read-out: permeability
[8] = Metabolic stability in human liver microsomes assessed as hepatic blood flow at 1 uM preincubated with compound followed by NADPH addition by LC-MS/MS analysis; assay type: ADME, Microsome; settings: read-out: QH
[9] = Aqueous solubility of the compound at pH 2.2 incubated for 24 hrs under shaking condition by LC-UV analysis; assay type: physicochemical; settings: aqueous medium
Procedure, shortened: (§2)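 The highest concentration tested was 250 μM, so results are capped at that level. Values are reported in µg/ml.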

[10] = Hydrolytic stability of the compound in aqueous buffer at pH 7.4 assessed as compound decomposition measured after 3 days by HPLC analysis; assay type: physicochemical; settings: time 3 day, read-out: Drug degradation
Procedure, shortened: (§3)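 Compound was held for 3 days at 40 °C in 0.1 M HCl in water or in aqueous buffer at pH 7.4. Dissolution was confirmed by eye, and decomposition is reported as % loss of parent.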

[11] = Octanol-water partition coefficient, logD of the compound at pH 11 by HPLC analysis; assay type: physicochemical; settings: read-out: logD
[12] = Octanol-water partition coefficient, logD of the compound at pH 2 by HPLC analysis; assay type: physicochemical
[13] = Hydrolytic stability of the compound in aqueous HCl assessed as compound decomposition measured after 3 days by HPLC analysis; assay type: physicochemical; settings: time 3 day, read-out: Drug degradation; procedure, shortened: as §3
[14] = Aqueous solubility of the compound at pH 4.5 incubated for 24 hrs under shaking condition by LC-UV analysis; assay type: physicochemical; settings: aqueous medium; procedure, shortened: as §2
[15] = Photostability of the compound assessed as compound degradation administered as aqueous solution irradiated with UV and measured after 24 hrs by HPLC analysis
[16] = Lipophilicity, logP of the compound; assay type: physicochemical; settings: octanol/water
[17] = Aqueous solubility of the compound at pH 6.8 incubated for 24 hrs under shaking condition by LC-UV analysis; assay type: physicochemical; settings: aqueous medium; procedure, shortened: as §2

Row | Structure (SMILES) | IC50 (Cytochrome P450 2D6) [µM] | IC50 (Cytochrome P450 3A4) [µM] | IC50 (Cytochrome P450 2C19) [µM] | IC50 (Cytochrome P450 2C8) [µM] | IC50 (Cytochrome P450 2C9) [µM] | half-life [3] [days] | Papp [7] [×10⁻⁶ cm/s] | hepatic extraction ratio at 1 µM [8] | solubility thermodynamic at 24 h [9] [µg/mL] | logD [11] | logD [12] | solubility thermodynamic at 24 h [14] [µg/mL] | logP [16] | solubility thermodynamic at 24 h [17] [µg/mL] | also measured
1 | O=C(O)c1c[nH]c2ccccc12 | – | – | – | – | – | – | – | – | – | – | – | – | – | – | pKa [1]: 5.29
2 | O=C(O)c1ccc2ccc(C(=O)c3ccc(C(F)(F)F)cc3)c-2cc1 | > 50 | > 50 | > 50 | 13 | > 50 | – | – | – | – | – | – | – | – | – | –
3 | O=C(O)c1ccc2c(C(=O)c3ccccc3)cc(C(=O)c3ccccc3)c-2cc1 | > 50 | > 50 | > 50 | 1.5 | 12 | – | – | – | – | – | – | – | – | – | –
4 | O=C(O)c1ccc2ccc(C(=O)c3ccccc3)c-2cc1 | > 50 | > 50 | > 50 | > 50 | > 50 | > 41.7 | – | – | – | – | – | – | – | – | degraded at 168 h [2]: < 0.5%; degraded at 168 h [4]: < 0.5%; pKa [1]: 3.2
5 | CN(C)C(=O)c1ccc2cccccc1-2 | > 50 | > 50 | > 50 | > 50 | > 50 | > 41.7 | 7.6 | 0.67 | > 43 | 1.6 | 2.1 | > 44 | 1.6 | > 40 | EC50 at 24 h [5]: > 400 µM; degraded at 168 h [6]: 3%; degraded at 168 h [4]: < 0.5%; degraded at 72 h [10]: < 0.5%; degraded at 72 h [13]: < 0.5%; degraded at 24 h [15]: 100%
6 | COC(=O)c1ccc2ccc(C(=O)N(C)C)c-2cc1 | – | – | – | – | – | > 41.7 | 7.4 | – | > 64 | 2.1 | – | 50 (≈ 194 µM) | – | > 64 | logD ([12]; read-out: logD): 2.3; logP ([16]; read-out: logP): 2.1
7 | CN(C)C(=O)c1cccc2ccccc12 | – | – | – | – | – | – | 8.3 | < 0.23 | > 47 | 1.8 | 2.2 | > 50 | 1.8 | > 43 | degraded at 24 h [15]: < 0.5%
8 | NC(=O)C1CCN(C(=O)c2ccc3cccccc2-3)CC1 | > 50 | > 50 | > 50 | > 50 | > 50 | – | 0.5 | < 0.23 | > 71 | 0.6 | 1.2 | > 57 | 0.6 | > 58 | EC50 at 24 h [5]: > 400 µM
9 | Cn1cc(C(=O)c2ccccc2)c2cc(C(=O)NCCc3c[nH]c4ccccc34)ccc21 | – | – | – | – | – | – | 0.04 | 0.79 | < 1 | 3.5 | – | < 1 | – | < 1 | logD ([12]; read-out: logD): 3.6; logP ([16]; read-out: logP): 3.5
10 | COc1cccc(C(=O)c2ccc3ccc(C(=O)O)ccc2-3)c1 | > 50 | > 50 | > 50 | 22 | > 50 | – | – | – | – | – | – | – | – | – | –
